Laboratory results from ChEMBL document CHEMBL1828538, “Synthesis and pharmacological evaluation of indole-based sigma receptor ligands” (Eur J Med Chem, 2011).
pKi: −log10 of the molar value. The source made the active and inactive calls. The calls are words filed in the database; no cut-off is given here.

Legend:
[1] = molecular target: 5-hydroxytryptamine receptor 2A (Homo sapiens, UniProt P28223); assay: Displacement of […] from human 5HT2A receptor expressed in HEK cells; assay type: cell-based, HEK293
[2] = molecular target: T1, Muscarinic acetylcholine receptor M2 (Homo sapiens) (UniProt P08172); assay: Displacement of radioligand from muscarinic M2 receptor assessed as 50% receptor inhibition at 10^-7 M
T1 sequence (whole entry): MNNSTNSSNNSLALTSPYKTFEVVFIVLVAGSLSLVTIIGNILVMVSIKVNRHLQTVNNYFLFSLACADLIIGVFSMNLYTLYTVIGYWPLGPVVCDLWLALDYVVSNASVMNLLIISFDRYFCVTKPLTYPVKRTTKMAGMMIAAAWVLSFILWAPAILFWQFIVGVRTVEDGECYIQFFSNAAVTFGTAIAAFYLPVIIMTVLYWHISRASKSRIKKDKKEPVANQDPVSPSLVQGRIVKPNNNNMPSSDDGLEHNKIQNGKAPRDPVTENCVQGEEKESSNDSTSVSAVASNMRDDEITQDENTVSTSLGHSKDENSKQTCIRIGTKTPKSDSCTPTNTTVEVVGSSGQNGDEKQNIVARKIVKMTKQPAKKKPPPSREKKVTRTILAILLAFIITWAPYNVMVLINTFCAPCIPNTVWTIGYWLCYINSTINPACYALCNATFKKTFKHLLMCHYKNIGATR
Outline: (§1)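 Part of a contracted (NovaScreen) panel of 64 radioligand/enzyme assays, with the test compound run at 10⁻⁵ M and 10⁻⁷ M. Each assay was scored by whether radioligand displacement exceeded 50% at each concentration.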

[3] = Displacement of radioligand from sodium channel site 2 assessed as 50% receptor inhibition at 10^-5 M; outline: as §1
[4] = Displacement of radioligand from adrenergic alpha1 receptor assessed as 50% receptor inhibition at 10^-7 M; outline: as §1
[5] = molecular target: T2, 5-hydroxytryptamine receptor 1A (Homo sapiens, UniProt P08908); assay: Displacement of [3H]8-OH-DPAT from human 5HT1A receptor expressed in HEK cells; assay type: cell-based, HEK293
T2 sequence (P08908 whole entry): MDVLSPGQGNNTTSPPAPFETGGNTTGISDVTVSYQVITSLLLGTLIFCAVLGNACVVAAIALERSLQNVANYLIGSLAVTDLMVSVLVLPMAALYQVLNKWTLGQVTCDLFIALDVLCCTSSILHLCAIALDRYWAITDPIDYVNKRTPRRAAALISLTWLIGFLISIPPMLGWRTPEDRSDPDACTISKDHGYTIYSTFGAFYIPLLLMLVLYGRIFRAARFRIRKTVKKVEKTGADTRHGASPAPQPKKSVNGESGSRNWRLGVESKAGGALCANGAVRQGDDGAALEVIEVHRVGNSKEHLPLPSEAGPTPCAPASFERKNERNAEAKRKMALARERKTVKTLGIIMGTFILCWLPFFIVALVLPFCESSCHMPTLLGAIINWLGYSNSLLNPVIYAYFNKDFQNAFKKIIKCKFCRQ
Outline: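 Assay used HEK-h5-HT1A cells with 0.5 nM [3H]8-OH-DPAT, and nonspecific binding defined by 1 μM dihydroergotamine. Ki came from standard competition conditions, as mean ± SEM of replicate assays.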

D(3) dopamine receptor = D(3) dopamine receptor (Homo sapiens, UniProt P35462); assay: Displacement of [3H]YM-09151-2 from human D3 receptor expressed in CHO cells; assay type: cell-based
Outline: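 CHOp-D2 or CHOp-D3 cells were labelled with 0.2–0.5 nM [3H]YM-09151-2, and nonspecific binding was set with 1 μM chlorpromazine. Ki was from standard competition conditions, as mean ± SEM of replicate assays.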

[6] = Displacement of radioligand from adrenergic alpha2 receptor assessed as 50% receptor inhibition at 10^-5 M; outline: as §1
[7] = molecular target: Cannabinoid receptor 2 (Homo sapiens) (UniProt P34972); assay: Displacement of radioligand from cannabinoid CB2 receptor assessed as 50% receptor inhibition at 10^-5 M; outline: as §1
[8] = molecular target: T3, Glycine receptor subunit alpha-1 (Homo sapiens) (UniProt P23415); assay: Displacement of radioligand from strychnine sensitive glycine receptor assessed as 50% receptor inhibition at 10^-5 M; outline: as §1
T3 sequence (whole entry): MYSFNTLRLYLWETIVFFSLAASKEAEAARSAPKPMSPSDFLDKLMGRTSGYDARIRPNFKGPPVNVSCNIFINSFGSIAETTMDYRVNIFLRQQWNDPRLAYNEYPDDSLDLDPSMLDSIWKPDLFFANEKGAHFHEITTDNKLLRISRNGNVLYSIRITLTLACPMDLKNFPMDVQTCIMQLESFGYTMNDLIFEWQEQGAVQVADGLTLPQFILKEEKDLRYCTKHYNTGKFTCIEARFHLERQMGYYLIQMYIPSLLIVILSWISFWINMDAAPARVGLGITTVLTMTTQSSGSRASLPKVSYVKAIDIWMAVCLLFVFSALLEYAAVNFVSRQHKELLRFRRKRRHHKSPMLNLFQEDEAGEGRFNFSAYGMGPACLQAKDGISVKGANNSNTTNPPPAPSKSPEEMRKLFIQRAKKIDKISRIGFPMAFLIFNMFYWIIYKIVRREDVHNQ

[9] = Displacement of radioligand from adrenergic beta1 receptor assessed as 50% receptor inhibition at 10^-7 M; outline: as §1
[10] = Displacement of radioligand from adrenergic alpha1 receptor assessed as 50% receptor inhibition at 10^-5 M; outline: as §1
[11] = molecular target: Histamine H1 receptor (Homo sapiens) (UniProt P35367); assay: Displacement of radioligand from histamine H1 receptor assessed as 50% receptor inhibition at 10^-5 M; outline: as §1
[12] = Displacement of radioligand from muscarinic receptor assessed as 50% receptor inhibition at 10^-7 M; outline: as §1
[13] = molecular target: Cannabinoid receptor 1 (Homo sapiens) (UniProt P21554); assay: Displacement of radioligand from cannabinoid CB1 receptor assessed as 50% receptor inhibition at 10^-5 M; outline: as §1
[14] = Displacement of radioligand from dopamine D4.2 receptor assessed as 50% receptor inhibition at 10^-5 M; outline: as §1
[15] = molecular target: Sodium-dependent serotonin transporter (Homo sapiens, UniProt P31645); assay: Displacement of [125I]RTI-55 from human SERT expressed in HEK293 cells; assay type: cell-based
[16] = Displacement of radioligand from adrenergic alpha2 receptor assessed as 50% receptor inhibition at 10^-7 M; outline: as §1
D(1A) dopamine receptor = D(1A) dopamine receptor (Homo sapiens, UniProt P21728); assay: Displacement of [3H]SCH-23390 from human D1 receptor in cell-based assay
Outline: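 LhD1 cells were labelled with 0.18 nM [3H]SCH-23390, with 1 μM SCH-23390 for nonspecific binding. Ki was from standard assay conditions, as mean ± SEM of replicates. A value >10000 nM denotes under 30% displacement at that concentration.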

Chain of Cannabinoid receptor 1 (Homo sapiens) (P21554 whole entry): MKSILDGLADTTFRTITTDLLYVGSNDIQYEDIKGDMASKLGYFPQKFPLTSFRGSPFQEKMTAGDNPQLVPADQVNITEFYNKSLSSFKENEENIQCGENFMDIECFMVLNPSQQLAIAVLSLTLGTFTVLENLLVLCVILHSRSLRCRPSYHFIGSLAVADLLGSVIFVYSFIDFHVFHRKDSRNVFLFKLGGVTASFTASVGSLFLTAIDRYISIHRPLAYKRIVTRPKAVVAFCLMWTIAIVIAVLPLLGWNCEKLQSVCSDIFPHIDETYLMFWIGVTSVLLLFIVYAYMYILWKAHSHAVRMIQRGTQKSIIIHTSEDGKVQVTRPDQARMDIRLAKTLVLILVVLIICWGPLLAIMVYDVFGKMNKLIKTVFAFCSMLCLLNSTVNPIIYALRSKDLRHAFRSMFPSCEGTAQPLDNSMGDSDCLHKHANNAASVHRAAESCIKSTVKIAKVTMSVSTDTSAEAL
Chain of 5-hydroxytryptamine receptor 2A (P28223 whole entry): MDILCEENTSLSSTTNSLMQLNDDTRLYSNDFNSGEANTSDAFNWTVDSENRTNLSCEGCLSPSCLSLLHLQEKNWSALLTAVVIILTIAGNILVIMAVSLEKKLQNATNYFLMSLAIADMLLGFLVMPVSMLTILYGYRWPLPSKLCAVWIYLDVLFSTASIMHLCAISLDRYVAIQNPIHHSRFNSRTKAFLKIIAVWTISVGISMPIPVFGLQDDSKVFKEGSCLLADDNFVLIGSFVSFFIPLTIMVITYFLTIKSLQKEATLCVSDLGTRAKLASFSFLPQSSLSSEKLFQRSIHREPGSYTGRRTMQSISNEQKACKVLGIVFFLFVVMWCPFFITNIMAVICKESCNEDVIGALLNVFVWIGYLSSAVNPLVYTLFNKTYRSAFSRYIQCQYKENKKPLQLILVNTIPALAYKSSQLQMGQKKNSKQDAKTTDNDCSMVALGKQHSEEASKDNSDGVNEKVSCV
Chain of Histamine H1 receptor (Homo sapiens) (P35367 whole entry): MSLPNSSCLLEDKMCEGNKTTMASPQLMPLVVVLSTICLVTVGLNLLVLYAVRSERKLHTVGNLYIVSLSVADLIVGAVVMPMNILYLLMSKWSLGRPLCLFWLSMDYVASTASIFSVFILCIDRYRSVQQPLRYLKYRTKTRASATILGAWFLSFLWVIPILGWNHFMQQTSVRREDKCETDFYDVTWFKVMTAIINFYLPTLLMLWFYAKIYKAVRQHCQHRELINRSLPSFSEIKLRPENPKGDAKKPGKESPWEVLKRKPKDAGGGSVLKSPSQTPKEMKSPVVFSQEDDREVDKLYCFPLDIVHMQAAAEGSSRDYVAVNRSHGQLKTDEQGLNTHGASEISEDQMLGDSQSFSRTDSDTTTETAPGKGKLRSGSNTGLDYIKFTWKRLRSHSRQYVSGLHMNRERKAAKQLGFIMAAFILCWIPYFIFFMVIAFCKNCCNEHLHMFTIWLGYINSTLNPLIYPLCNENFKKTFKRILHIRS
Chain of D(3) dopamine receptor (P35462 whole entry): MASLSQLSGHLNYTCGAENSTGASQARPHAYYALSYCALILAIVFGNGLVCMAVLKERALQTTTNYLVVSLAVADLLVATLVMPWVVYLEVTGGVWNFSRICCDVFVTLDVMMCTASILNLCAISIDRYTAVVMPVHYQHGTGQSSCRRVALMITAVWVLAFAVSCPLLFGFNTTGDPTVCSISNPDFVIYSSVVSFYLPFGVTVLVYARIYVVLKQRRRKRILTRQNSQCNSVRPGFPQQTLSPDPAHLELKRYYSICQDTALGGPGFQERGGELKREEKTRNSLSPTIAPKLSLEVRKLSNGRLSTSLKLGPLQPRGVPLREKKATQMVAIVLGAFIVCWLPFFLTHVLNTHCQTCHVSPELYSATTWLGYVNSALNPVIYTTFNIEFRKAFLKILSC
Chain of Cannabinoid receptor 2 (Homo sapiens) (P34972 whole entry): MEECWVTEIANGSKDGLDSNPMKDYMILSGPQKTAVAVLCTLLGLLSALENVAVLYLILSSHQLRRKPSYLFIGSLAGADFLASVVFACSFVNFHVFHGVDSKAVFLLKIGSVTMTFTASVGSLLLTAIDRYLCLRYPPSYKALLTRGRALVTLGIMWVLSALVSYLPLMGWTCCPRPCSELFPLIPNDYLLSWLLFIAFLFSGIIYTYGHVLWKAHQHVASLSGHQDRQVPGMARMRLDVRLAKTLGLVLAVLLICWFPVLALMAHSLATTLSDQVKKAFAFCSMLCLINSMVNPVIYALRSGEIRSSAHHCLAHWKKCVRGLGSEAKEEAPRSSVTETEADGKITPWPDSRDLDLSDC
Chain of Sodium-dependent serotonin transporter (P31645 whole entry): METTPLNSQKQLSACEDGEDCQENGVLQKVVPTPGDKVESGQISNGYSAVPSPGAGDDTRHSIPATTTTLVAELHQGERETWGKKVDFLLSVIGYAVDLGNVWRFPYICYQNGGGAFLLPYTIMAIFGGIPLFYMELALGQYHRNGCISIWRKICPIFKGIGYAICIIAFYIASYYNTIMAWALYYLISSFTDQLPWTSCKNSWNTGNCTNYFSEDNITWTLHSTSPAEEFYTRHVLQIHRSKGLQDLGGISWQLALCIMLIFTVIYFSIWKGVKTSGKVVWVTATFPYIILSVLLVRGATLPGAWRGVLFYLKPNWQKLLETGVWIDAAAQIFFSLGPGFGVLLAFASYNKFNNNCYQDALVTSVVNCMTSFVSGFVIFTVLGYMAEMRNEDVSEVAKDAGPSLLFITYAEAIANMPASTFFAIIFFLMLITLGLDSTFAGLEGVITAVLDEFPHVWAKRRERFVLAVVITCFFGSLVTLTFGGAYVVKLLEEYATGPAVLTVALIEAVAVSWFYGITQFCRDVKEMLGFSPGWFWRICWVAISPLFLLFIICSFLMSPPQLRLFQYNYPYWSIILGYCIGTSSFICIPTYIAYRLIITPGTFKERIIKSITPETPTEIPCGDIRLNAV
Chain of D(1A) dopamine receptor (P21728 whole entry): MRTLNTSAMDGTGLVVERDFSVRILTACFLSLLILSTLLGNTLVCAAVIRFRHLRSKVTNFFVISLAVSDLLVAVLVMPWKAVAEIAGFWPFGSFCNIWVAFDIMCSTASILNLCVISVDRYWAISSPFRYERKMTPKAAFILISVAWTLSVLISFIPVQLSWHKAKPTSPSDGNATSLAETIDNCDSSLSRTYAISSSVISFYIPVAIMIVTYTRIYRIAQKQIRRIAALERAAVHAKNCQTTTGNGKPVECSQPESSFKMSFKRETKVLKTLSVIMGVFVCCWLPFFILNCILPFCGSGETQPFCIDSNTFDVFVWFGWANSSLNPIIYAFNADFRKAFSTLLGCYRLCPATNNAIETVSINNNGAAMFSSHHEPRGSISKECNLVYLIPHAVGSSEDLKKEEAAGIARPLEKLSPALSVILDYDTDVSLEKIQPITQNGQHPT

COc1cc2c(cc1OC)CN(CCCCn1cc(-c3ccc(F)cc3)c3ccccc31)CC2
pKi [1]: 5.90
inhibition [2]: inactive
inhibition [3]: Active
inhibition [4]: inactive
pKi [5]: 5.82
pKi (D(3) dopamine receptor): 6.26
inhibition [6]: Active
inhibition [7]: Active
inhibition [8]: Active
inhibition [9]: inactive
inhibition [10]: Active
inhibition [11]: Active
inhibition [12]: inactive
inhibition [13]: Active
inhibition [14]: Active
pKi [15]: 6.53
inhibition [16]: inactive
pKi (D(1A) dopamine receptor): < 5.00
